Data published in publication PMC3961596 (Advances in Therapy, 2014).
One block for each compound: values may come before it.

Experiments:
[1] = system: urinary glucose excretion; conditions: healthy subjects; cited from earlier work
plasma glucose = assay: Plasma glucose concentrations in the SAD and MAD studies; assay type: in vivo, human; conditions: healthy subjects, vs placebo
[2] = system: urinary glucose excretion; assay: MAD study: urinary glucose excretion; assay type: in vivo, human; conditions: for mean daily UGE (range): administration days 1–7
Procedure, shortened: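 Subjects took 5 or 10 mg/day or placebo orally for 7 days before breakfast. Urine was pooled over 24 h predose, over 2-h intervals to 16 h and 16–24 h on Days 1 and 7, and every 24 h on other days through Day 14. Glucose was measured on an automated analyzer; daily and 24-h cumulative UGE (g) were derived. Groups were compared with placebo by ANCOVA, with baseline glucose as covariate.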

[3] = system: healthy male Japanese subjects; assay: Assessment of safety in the SAD and MAD studies; assay type: in vivo, human
Single ascending dose = assay type: in vivo, human; conditions: for Cmax / Tmax / k el / Vd/F / half-life: human, plasma, po; for k el: λz
Procedure, shortened: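 Healthy Japanese men received a single oral dose (1–25 mg) or placebo with 200 mL water under fasting conditions. The 5 mg group was redosed preprandially 8 days later, followed by a standardized ~630 kcal meal. Plasma and urine were collected to 48 h (96 h at 15 and 25 mg) and assayed by HPLC–MS/MS (urine LLOQ 0.5 ng/mL). Analysis was noncompartmental: AUClast by trapezoidal rule, AUCinf extrapolated. Dose proportionality used a power model; food effect used preprandial/fasting geometric mean ratios with 90% CI (mixed model).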

SGLT2 = conditions: read-out: 50% inhibitory concentration (IC50) for SGLT2; cited from earlier work
SGLT1 = conditions: cited from earlier work
[4] = 7-day multiple ascending dose; assay type: in vivo, human; conditions: for mean daily urinary luseogliflozin excretion rate (% of daily dose): Days 1–7, range; for mean urinary luseogliflozin excretion rate: Days 1–11 (96 h after the last administration); for AUC / AUC(0-inf): po
Procedure, shortened: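 In healthy Japanese men, 5 or 10 mg/day or placebo was given orally for 7 days with 200 mL water just before breakfast, with a standardized ~630 kcal meal on Days 1 and 7. Heparin plasma was sampled to 12 h after the first dose, predose on Days 2–7, and to 96 h after the last dose. Plasma and urine were assayed by HPLC–MS/MS, and parameters derived noncompartmentally (AUCinf Day 1, AUC0–24 Day 7); accumulation was assessed by comparing these.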

[5] = system: urinary glucose excretion; assay: SAD study: urinary glucose excretion; assay type: in vivo, human
Procedure, shortened: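 After a single oral fasting dose (1–25 mg) or placebo, urine was pooled over 24 h predose and over intervals from 0–2 to 24–48 h post-dose, extended to 96 h for 15 and 25 mg. Aliquots were kept at 4 °C, and glucose was measured on an automated analyzer. UGE (g) was computed per collection period and as 24-h cumulative.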

[6] = animal study; cited from earlier work
[7] = both studies (SAD 1–25 mg, MAD 5 or 10 mg/day 7 days)
[8] = SAD, 5 mg, N = 8, estimated value (90% CI)

SMILES: CCOc1ccc(Cc2cc([C@@H]3O[C@H](CO)[C@@H](O)[C@H](O)[C@H]3O)ccc2Cl)cc1 [dapagliflozin]
maximum amount of daily UGE after multiple dose [1]: 50 to 55 g/day
maximum amount of daily UGE after single dose [1]: approximately 70 g/day

AUCinf ratio preprandial/fasting (Single ascending dose; [8]): 105 (101–110) %
AUClast ratio preprandial/fasting (Single ascending dose; [8]): 105 (101–109) %
C max ratio preprandial/fasting (Single ascending dose; [8]): 107 (89.9–127) %
mean plasma concentration as % of C max (Single ascending dose; SAD, by 48 h after administration): 2–3%
dose proportionality (Single ascending dose; SAD, dose range 1–25 mg): dose proportionality was observed
mean urinary luseogliflozin excretion rate (% of each dose) (Single ascending dose; SAD, single administration, fasting, range over doses): 3.36–4.40%
CL/F (Single ascending dose; SAD, single oral 1 mg, fasting, N = 3, mean ± SD): 3.02 ± 0.489 L/h
CL/F (Single ascending dose; SAD, single oral 3 mg, fasting, N = 8, mean ± SD): 3.16 ± 0.744 L/h
CL/F (Single ascending dose; SAD, single oral 5 mg, fasting, N = 8, mean ± SD): 2.80 ± 0.465 L/h
CL/F (Single ascending dose; SAD, single oral 5 mg, preprandial, N = 8, mean ± SD): 2.64 ± 0.362 L/h
CL/F (Single ascending dose; SAD, single oral 9 mg, fasting, N = 8, mean ± SD): 2.98 ± 0.326 L/h
CL/F (Single ascending dose; SAD, single oral 15 mg, fasting, N = 8, mean ± SD): 2.99 ± 0.483 L/h
CL/F (Single ascending dose; SAD, single oral 25 mg, fasting, N = 8, mean ± SD): 2.99 ± 0.436 L/h
Cmax (Single ascending dose; 1 mg): 38.2 ± 4.86 ng/mL
Tmax (Single ascending dose; 1 mg): 0.667 ± 0.289 h
k el (Single ascending dose; 1 mg, SAD, single oral 1 mg, fasting, N = 3, mean ± SD): 1.85e-05 s⁻¹
Cmax (Single ascending dose; 3 mg): 116 ± 24.6 ng/mL
Tmax (Single ascending dose; 3 mg): 0.75 ± 0.267 h
k el (Single ascending dose; 3 mg, SAD, single oral 3 mg, fasting, N = 8, mean ± SD): 2.11e-05 s⁻¹
Cmax (Single ascending dose; 5 mg): 187 ± 27.3 ng/mL
Tmax (Single ascending dose; 5 mg): 1.06 ± 0.496 h
Vd/F (Single ascending dose; 5 mg): 38.9 ± 4.97 L
half-life (Single ascending dose; 5 mg): 10.3 ± 1.02 h
k el (Single ascending dose; 5 mg, SAD, single oral 5 mg, fasting, N = 8, mean ± SD): 2.01e-05 s⁻¹
Cmax (Single ascending dose; 9 mg): 312 ± 45.2 ng/mL
Tmax (Single ascending dose; 9 mg): 1.25 ± 0.598 h
k el (Single ascending dose; 9 mg, SAD, single oral 9 mg, fasting, N = 8, mean ± SD): 1.96e-05 s⁻¹
Vd/F (Single ascending dose; 15 mg): 60.5 ± 31 L
half-life (Single ascending dose; 15 mg): 13.8 ± 5.76 h
k el (Single ascending dose; 15 mg, SAD, single oral 15 mg, fasting, N = 8, mean ± SD): 1.57e-05 s⁻¹
Vd/F (Single ascending dose; 25 mg): 54.7 ± 13.7 L
k el (Single ascending dose; 25 mg, SAD, single oral 25 mg, fasting, N = 8, mean ± SD): 1.56e-05 s⁻¹
Tmax (Single ascending dose; male): 0.667 to 2.25 h
half-life (Single ascending dose; male): 9.23 to 13.8 h
Vd/F (Single ascending dose; male, 1 mg): 45.3 ± 6.88 L
half-life (Single ascending dose; male, 1 mg): 10.4 ± 0.552 h
Vd/F (Single ascending dose; male, 3 mg): 41.4 ± 7.17 L
half-life (Single ascending dose; male, 3 mg): 9.23 ± 0.95 h
Cmax (Single ascending dose; male, 5 mg): 205 ± 53.5 ng/mL
Tmax (Single ascending dose; male, 5 mg): 0.75 ± 0.535 h
Vd/F (Single ascending dose; male, 5 mg): 38.7 ± 4.11 L
half-life (Single ascending dose; male, 5 mg): 9.72 ± 1.17 h
Vd/F (Single ascending dose; male, 9 mg): 42.4 ± 5.4 L
Cmax (Single ascending dose; male, 15 mg): 544 ± 143 ng/mL
Cmax (Single ascending dose; male, 25 mg): 721 ± 123 ng/mL
mean daily urinary luseogliflozin excretion rate (% of daily dose) ([4]; MAD, 5 mg): 3.74–4.69%
mean urinary luseogliflozin excretion rate ([4]; MAD, 5 mg): 4.58%
CL/F ([4]; MAD, 5 mg/day oral before breakfast, Day 1, N = 8, mean ± SD): 2.72 ± 0.648 L/h
CL/F ([4]; MAD, 5 mg/day oral before breakfast, Day 7, N = 8, mean ± SD): 2.61 ± 0.537 L/h
mean daily urinary luseogliflozin excretion rate (% of daily dose) ([4]; MAD, 10 mg): 3.58–4.23%
mean urinary luseogliflozin excretion rate ([4]; MAD, 10 mg): 4.12%
CL/F ([4]; MAD, 10 mg/day oral before breakfast, Day 1, N = 8, mean ± SD): 3.05 ± 0.628 L/h
CL/F ([4]; MAD, 10 mg/day oral before breakfast, Day 7, N = 8, mean ± SD): 3.00 ± 0.612 L/h
accumulation potential ([4]; MAD, 7 days, AUCinf Day 1 vs AUCτ Day 7): No accumulation potential
trough concentrations, steady state ([4]; MAD, value just before each administration): reached a steady state by Day 7
AUC ([4]; human, plasma, 5 mg/day): 1980 ng·h/mL
AUC(0-inf) ([4]; human, plasma, 5 mg/day): 1930 ng·h/mL
AUC ([4]; human, plasma, 10 mg/day): 3470 ng·h/mL
AUC(0-inf) ([4]; human, plasma, 10 mg/day): 3430 ng·h/mL
half-life ([4]; male, human, plasma, oral, mean T 1/2 after 7-day repeat administration (range), MAD, 5 and 10 mg/day, Day 7): 9.14 to 10.7 h
SMILES: CCOc1ccc(Cc2cc([C@@H]3S[C@H](CO)[C@@H](O)[C@H](O)[C@H]3O)c(OC)cc2C)cc1 [luseogliflozin, (1S)-1,5-anhydro-1-[5-(4-ethoxybenzyl)-2-methoxy-4-methylphenyl]-1-thio-D-glucitol]
effect on fasting plasma glucose levels (plasma glucose): did not produce clinically significant decreases in fasting plasma glucose levels
mean daily UGE on Day 7 ([2]; 5 mg): 58.0 g
mean daily UGE (range) ([2]; 5 mg): 57.2 to 65.5 g
mean daily UGE on Day 7 ([2]; 10 mg): 62.7 g
mean daily UGE (range) ([2]; 10 mg): 62.7 to 76.9 g
mean daily UGE after the last administration ([2]; both 5 and 10 mg doses): about 60 g
changes in renal function test values, blood and urine electrolytes, body weight, vital signs, electrocardiography ([3]; MAD): no clinically significant changes
severity of AEs ([3]; MAD): mild and reversible
AE diarrhoea ([3]; MAD, 10 mg): 1 subject
AE occult blood positive ([3]; MAD, 10 mg): 1 subject
subjects with AEs ([3]; MAD, 16 subjects received luseogliflozin): 2 subjects
Escherichia coli and Klebsiella oxytoca in urine ([3]; MAD, after drug administration): less than 10^3 colony forming units/mL
changes in renal function test values, blood and urine electrolytes ([3]; SAD): no clinically significant changes
severity of AEs ([3]; SAD): mild, reversible, and did not appear to be dose-related
AE occult blood positive ([3]; SAD, 3 mg): 2 subjects
AE beta 2 microglobulin urine increased ([3]; SAD, 9 mg): 1 subject
AE diarrhoea ([3]; SAD, 25 mg): 1 subject
AE urethritis ([3]; SAD, 25 mg): 1 subject
subjects with AEs ([3]; SAD, 43 subjects received luseogliflozin): 7 subjects
hypoglycemia [3, 7]: no cases of hypoglycemia
serious AEs or AEs leading to discontinuation [3, 7]: no serious AEs or AEs leading to discontinuation were observed
effect of food on pharmacokinetics (Single ascending dose; SAD, 5 mg preprandial vs fasting): food had little effect on luseogliflozin pharmacokinetics
IC50 (SGLT2): 2.26 nM
selectivity: SGLT2 IC50 lower than IC50 for SGLT1 (SGLT1): 1,765 fold
increase in 24-h UGE between 1 and 5 mg [5]: 2.7 fold
increase in 24-h UGE from 5 to 25 mg [5]: 1.4 fold
maximum of mean UGE for 24 h [5]: approximately 70 g
mean UGE for 24 h after administration ([5]; 1 mg): 18.9 g
mean UGE from 24 to 48 h after administration ([5]; 1 mg): 2.53 g
mean UGE for 24 h after administration ([5]; 3 mg): 36.8 g
mean UGE from 24 to 48 h after administration ([5]; 3 mg): 12.5 g
mean UGE for 24 h after administration ([5]; 5 mg): 50.2 g
mean UGE from 24 to 48 h after administration ([5]; 5 mg): 21.3 g
mean UGE for 24 h after administration ([5]; 9 mg): 54.3 g
mean UGE from 24 to 48 h after administration ([5]; 9 mg): 37.5 g
mean UGE for 24 h after administration ([5]; 15 mg): 60.7 g
mean UGE from 24 to 48 h after administration ([5]; 15 mg): 48.4 g
mean UGE for 24 h after administration ([5]; 25 mg): 70.9 g
mean UGE from 24 to 48 h after administration ([5]; 25 mg): 62.7 g
concentration in the kidney vs plasma [6]: higher concentration in the kidney than in the plasma

SMILES: Cc1ccc([C@@H]2O[C@H](CO)[C@@H](O)[C@H](O)[C@H]2O)cc1Cc1ccc(-c2ccc(F)cc2)s1 [canagliflozin]
maximum amount of daily UGE after multiple dose [1]: 50 to 55 g/day
maximum amount of daily UGE after single dose [1]: approximately 70 g/day

SMILES: OC[C@H]1O[C@@H](c2ccc(F)c(Cc3cc4ccccc4s3)c2)[C@H](O)[C@@H](O)[C@@H]1O [ipragliflozin]
maximum amount of daily UGE after multiple dose [1]: 50 to 55 g/day
maximum amount of daily UGE after single dose [1]: approximately 70 g/day

SMILES: OC[C@H]1O[C@@H](c2ccc(Cl)c(Cc3ccc(O[C@H]4CCOC4)cc3)c2)[C@H](O)[C@@H](O)[C@@H]1O [empagliflozin]
maximum amount of daily UGE after multiple dose [1]: 50 to 55 g/day
maximum amount of daily UGE after single dose [1]: approximately 70 g/day
